From PubChem
SIAE inh: blocks human sialic acid acetylesterase. SIAE FP-Rh probe binding, fluorescence polarization. hit rate 0.69% among 370,000. inhibition, % at 9.66 µM. AID 1053197. Q9HAT2;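 active means inhibition above a cutoff: mean of compounds within the control limits plus 3 SD of those, cut at about 17% in these data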;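 further: 0% = plate median of compound wells and 100% = probe without SIAE protein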
PRMT1 inh: PRMT1 (human) inhibition, primary screen. recombinant PRMT1, activity-based probe fluorescence polarization. hit rate 1.3% among 370,000. inhibition, % at 2.79 µM. Q99873;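 active means inhibition above about 21% made by adding two undisclosed values, limit read from the data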
rCAG RNA binder: r(CAG) repeat RNA binding; TO-PRO-1 dye displacement fluorescence; inhibition, % at 3 µM; hit rate 1.3% among 370,000; AID 651821;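 active means inhibition above the plate cutoff, the mean of all test compounds on that plate plus 3 SD, cut at about 35% in these data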;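 further: 0% = DMSO alone and 100% = 100 µM mitoxantrone as full dye displacement; higher means more dye released from RNA so lower well fluorescence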
HTRA1 inhibitor: blocks human HTRA1 serine peptidase | inhibition, % at 5.96 µM | recombinant HTRA1, FP-rhodamine activity-based probe, fluorescence polarization | AID 504803 | hit rate 0.5% among 340,000 | Q92743; in the data active means inhibition above about 36%;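 further: 0% = enzyme with DMSO and 100% = wells lacking enzyme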
mABHD4 FP: inhibitors of mouse ABHD4. Q8VD66. purified mABHD4, FP-Rh probe fluorescence polarization. inhibition, % at 8.92 µM. hit rate 0.54% among 370,000;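 active means inhibition exceeding the mean over every tested compound plus 3 SD, cut at about 30% in these data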;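 further: 0% = plate median of compound wells and 100% = S159A mutant with DMSO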
Target sequence (Q8VD66 whole entry, looked up): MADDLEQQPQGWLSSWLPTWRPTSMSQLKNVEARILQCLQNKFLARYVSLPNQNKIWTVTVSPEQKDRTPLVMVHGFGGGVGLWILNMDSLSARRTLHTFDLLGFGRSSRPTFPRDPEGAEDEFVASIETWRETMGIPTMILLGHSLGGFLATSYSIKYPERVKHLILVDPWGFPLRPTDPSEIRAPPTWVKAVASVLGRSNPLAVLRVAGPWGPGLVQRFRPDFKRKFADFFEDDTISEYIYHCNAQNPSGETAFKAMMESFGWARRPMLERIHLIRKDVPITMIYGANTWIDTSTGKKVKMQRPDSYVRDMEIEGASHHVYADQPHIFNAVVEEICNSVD
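Test system: mABHD4 protein | Buffer or medium: HEPES pH 7.0 buffer, 150 mM NaCl, 0.01% Pluronic F-127 | Probe or stimulus: FP-Rh fluorescent activity-based probe, added after compound pre-incubation | Timing: Pre-incubation 45 min, probe exposure 60 min, at 25 °C | Technique: Fluorescence polarization, excitation 525 nm, emission 598 nm, BODIPY TMR filters | Repeats: Single well per compound (singlicate)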
SIAE inh conf: confirmation of human SIAE inhibitors. AID 1117263. shares compounds with SIAE inh. hit rate 13% among 2,300. inhibition, % at 9.66 µM. SIAE FP-Rh activity-based probe, fluorescence polarization;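 active means mean inhibition of the replicates above the hit cutoff set in the primary screen, cut at about 17% in these data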;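 further: 0% = SIAE with DMSO and probe and 100% = probe without SIAE; inhibitors lower polarization as more probe stays unbound to SIAE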
Numbers without * were called inactive. The list is not random: actives were taken first. Their share in the collection is about 3.3%.

`O=[N+]([O-])c1ccc(O)c(-c2nc(-c3ccccc3)c(-c3cccs3)[nH]2)c1` gave SIAE inh 17*, PRMT1 inh -3, rCAG RNA binder 5, HTRA1 inhibitor 2, mABHD4 FP 0 and SIAE inh conf 7.
`O=C(CC[C@H]1O[C@@H](n2cnc3c(NC(=O)c4ccccc4)ncnc32)[C@H](O)[C@@H]1O)NCCCN1CCOCC1` gave SIAE inh 19*, PRMT1 inh -2, rCAG RNA binder 1, mABHD4 FP 1 and SIAE inh conf 13.
`COC(=O)c1cc(=O)nc2sc3cc(OC)ccc3n12` gave SIAE inh 1, PRMT1 inh 10, rCAG RNA binder 4, HTRA1 inhibitor 3 and mABHD4 FP 13.
Screening CC(=O)Nc1ccc(CNc2nc(NC(C)C)nc3cc(-c4ccccc4)sc23)cc1 returned SIAE inh 55*, PRMT1 inh -6, rCAG RNA binder 2, mABHD4 FP 23 and SIAE inh conf 53*.
`CCCC(C)NCC(=O)Nc1ccccc1-c1ccccc1` (stereo not drawn) gave SIAE inh -1, PRMT1 inh 3, rCAG RNA binder -8, HTRA1 inhibitor -8 and mABHD4 FP 12.
For O=C(O)c1ccccc1SC1CC(=O)N(C2CCCCC2)C1=O (stereo not drawn) the results were HTRA1 inhibitor -4.
For COC(=O)[C@H](C(C)C)N1Cc2nnn(Cc3ccc(C)cc3)c2-c2cc(F)ccc2S1(=O)=O the results were SIAE inh -6, PRMT1 inh -2, rCAG RNA binder 0 and mABHD4 FP -2.
For COc1cc(/C=N/Nc2nc(-c3ccc(S(=O)(=O)N(C)C)cc3)cs2)ccc1O the results were SIAE inh 17*, PRMT1 inh 0, rCAG RNA binder 17, HTRA1 inhibitor 8, mABHD4 FP 12 and SIAE inh conf 8.
For COc1ccc(-c2[nH]c(-c3cc(OC)c4c(c3)OCO4)nc2-c2ccccc2)cc1 the results were SIAE inh 26*, PRMT1 inh 2, rCAG RNA binder 12, HTRA1 inhibitor 8, mABHD4 FP 15 and SIAE inh conf -2.
For CC(C)N(Cc1ccccc1)C(=O)CN1C(=O)NC2(CCOc3ccccc32)C1=O (stereo not drawn) the results were SIAE inh 6, PRMT1 inh -6, rCAG RNA binder -1, HTRA1 inhibitor 1 and mABHD4 FP 5.
Cn1c(=O)c2c(SCC(=O)Nc3ccccc3F)nc(-c3ccccc3F)nc2n(C)c1=O was read as SIAE inh 23*, PRMT1 inh -4, rCAG RNA binder 0, HTRA1 inhibitor 9, mABHD4 FP -2 and SIAE inh conf 1.
Screening COc1ccc(-c2cc3ccc(OCC(C)=O)cc3oc2=O)cc1OC returned SIAE inh 3, PRMT1 inh -3, rCAG RNA binder 9, HTRA1 inhibitor -4 and mABHD4 FP -2.
Screening COc1ccc(C(=O)Nn2c(C)nc3ccccc3c2=O)cc1Br returned SIAE inh 6, PRMT1 inh -2, rCAG RNA binder 1, HTRA1 inhibitor -4 and mABHD4 FP 0.
`Cc1c(Cl)cccc1NC(=O)CNC(=O)C1CC(=O)N(C2CCCC2)C1` (stereo not drawn) gave SIAE inh 21*, PRMT1 inh 5, rCAG RNA binder 2, HTRA1 inhibitor 5, mABHD4 FP -6 and SIAE inh conf 0.
For Cc1ccc(-n2c([S-])c(C(=O)Nc3ccc(OC(F)F)cc3)[n+]3ccc(C(=O)NCCO)cc23)cc1C the results were SIAE inh 18*, PRMT1 inh 3, rCAG RNA binder 8, HTRA1 inhibitor -16, mABHD4 FP -5 and SIAE inh conf -7.
Screening CCCCOCCCNC(=O)C[C@H]1C[C@@]2(C(=O)OC)C(=C[C@H](COCc3ccccc3)O[C@@H]2C)N(CCc2ccc(OC)c(OC)c2)C1=O returned SIAE inh 3, PRMT1 inh -1, rCAG RNA binder 0 and mABHD4 FP 3.
For COCCN=c1scc(-c2ccc3c(c2)NC(=O)CO3)n1/N=C(\C)c1ccc(O)cc1 the results were SIAE inh 11, PRMT1 inh -4, rCAG RNA binder 2, HTRA1 inhibitor 10 and mABHD4 FP 12.
Screening CCC(=O)c1c(CC)c2n3c1CC[C@H]3CCC2 returned SIAE inh 17*, PRMT1 inh 1, rCAG RNA binder -2, HTRA1 inhibitor 11, mABHD4 FP 3 and SIAE inh conf 4.
CC(C(=O)N(C)C1CCS(=O)(=O)C1)N1C(=O)/C(=C/c2cccs2)SC1=S (stereo not drawn) was read as SIAE inh 1, PRMT1 inh -2, rCAG RNA binder 0, HTRA1 inhibitor 3 and mABHD4 FP -3.
For Oc1ccc(C(=S)N2CCCCCC2)cc1 the results were SIAE inh 23*, PRMT1 inh 1, rCAG RNA binder 2, HTRA1 inhibitor 2, mABHD4 FP -4 and SIAE inh conf 0.
Screening COC(=O)Nc1ncc(CN2CCc3ccccc3C2)s1 returned SIAE inh 78*, PRMT1 inh 2, rCAG RNA binder -3, HTRA1 inhibitor -3, mABHD4 FP 3 and SIAE inh conf -7.
CCCCN(C(=O)c1ccc2c(c1)OCO2)C1CCS(=O)(=O)C1 (stereo not drawn) was read as SIAE inh 1, PRMT1 inh 3, rCAG RNA binder -4, HTRA1 inhibitor 2 and mABHD4 FP -5.
Screening COc1cccc(CNc2nccs2)c1O returned SIAE inh 18*, PRMT1 inh 0, rCAG RNA binder -1, HTRA1 inhibitor -5, mABHD4 FP 3 and SIAE inh conf 1.
For CC(=O)NNC(=S)Nc1cc(S(=O)(=O)N(C)C)ccc1C the results were SIAE inh 2, PRMT1 inh -1, rCAG RNA binder 2, HTRA1 inhibitor 10 and mABHD4 FP 3.
`O=C(NN=Cc1ccc(N2CCOCC2)s1)c1ccc([N+](=O)[O-])cc1` gave SIAE inh 24*, PRMT1 inh 2, rCAG RNA binder 5, HTRA1 inhibitor 25, mABHD4 FP 13 and SIAE inh conf 1.
CCC(=O)N(C)C[C@@H]1[C@H](c2ccc(C3=CCCCC3)cc2)[C@H](CO)N1C(=O)CC was read as SIAE inh -3, PRMT1 inh 0, rCAG RNA binder 1 and mABHD4 FP -2.
O=C1c2ccccc2CCc2ccc(Br)cc21 was read as SIAE inh -2, PRMT1 inh -1, rCAG RNA binder 2, HTRA1 inhibitor -22 and mABHD4 FP -6.
`Cc1ccc(-c2nc3ccc(C)cn3c2Cc2ccsc2)cc1` gave SIAE inh 3, PRMT1 inh -2, rCAG RNA binder 6 and mABHD4 FP -2.
For CC(=O)Nc1ccc(C(=O)N/N=C/c2cc(Br)cc(Br)c2O)cc1 the results were SIAE inh 33*, PRMT1 inh 1, rCAG RNA binder 3, HTRA1 inhibitor 21, mABHD4 FP 5 and SIAE inh conf 14.
